In brackets after ≈: the same amount, converted by molar mass.
Test: Permeability across apical to basolateral side in MDCK cells pgp knock out incubated up to 180 mins by LC_MS/MS analysis
Type: ADME, cell-based, Canis lupus familiaris
Settings: dog, read-out: permeability
In short: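 MDCK cells with the endogenously expressed canine MDR1 gene knocked out; transport measured in the apical-to-basolateral direction; apparent permeability reported in 10^-6 cm/s.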

Row | Compound | Papp A→B at 3 h [nm/s]
1 | CN1CCN(C(=O)c2ccc([C@H]3[C@@H](F)[C@@H](F)C[C@@H](F)[C@H]3F)cc2)CC1 | 186
2 | O=C(NCC1CCOCC1)c1ccc([C@H]2[C@@H](F)[C@@H](F)C[C@@H](F)[C@H]2F)cc1 | 203
3 | CC(C(=O)Nc1ccc(C2CCCCC2)cc1)n1cncn1 (configuration not stated) | 295
4 | CN(CCC#N)C(=O)c1ccc([C@H]2[C@@H](F)[C@@H](F)C[C@@H](F)[C@H]2F)cc1 | 81
5 | CN(C)CCC(=O)Nc1ccc([C@H]2[C@@H](F)[C@@H](F)C[C@@H](F)[C@H]2F)cc1 | 37
6 | O=C(Cn1ccnc1)Nc1ccc(C2CCCCC2)cc1 | 111
7 | O=C(c1ccc([C@H]2[C@@H](F)[C@@H](F)C[C@@H](F)[C@H]2F)cc1)N1CC(O)C1 | 67
8 | O=C(Cc1cccnc1)Nc1ccc([C@H]2[C@@H](F)[C@@H](F)C[C@@H](F)[C@H]2F)cc1 | 150
9 | N#CCC(=O)Nc1ccc([C@H]2[C@@H](F)[C@@H](F)C[C@@H](F)[C@H]2F)cc1 | 160
10 | O=C(NCc1cc[nH]n1)c1ccc([C@H]2[C@@H](F)[C@@H](F)C[C@@H](F)[C@H]2F)cc1 | 21
11 | COCCN(C)C(=O)c1ccc([C@H]2[C@@H](F)[C@@H](F)C[C@@H](F)[C@H]2F)cc1 | 94
12 | COCCN(C)C(=O)c1ccc(C2CCCCC2)cc1 | 94
13 | CC(C(=O)Nc1ccc([C@H]2[C@@H](F)[C@@H](F)C[C@@H](F)[C@H]2F)cc1)n1cncn1 (some centres not stated) | 55
14 | O=C(NCCc1cccnc1)c1ccc(C2CCCCC2)cc1 | 230
15 | O=C(Cc1cccnc1)Nc1ccc(C2CCCCC2)cc1 | 199
16 | CN(Cc1cccnc1)C(=O)c1ccc(C2CCCCC2)cc1 | 121
17 | CN1CCN(C(=O)c2ccc([C@H]3[C@@H](F)[C@@H](F)C[C@@H](F)[C@H]3F)cc2)CC1=O | 45
18 | COCCC(=O)Nc1ccc([C@H]2[C@@H](F)[C@@H](F)C[C@@H](F)[C@H]2F)cc1 | 181

Row | Compound | Papp A→B at 3 h [nm/s]
19 | CN(CCC#N)C(=O)c1ccc(C2CCCCC2)cc1 | 187
20 | COCCC(=O)Nc1ccc(C2CCCCC2)cc1 | 222
21 | CN1CCN(C(=O)c2ccc(C3CCCCC3)cc2)CC1 | 203
22 | O=C(c1ccc(C2CCCCC2)cc1)N1CC(O)C1 | 260
23 | CC(=O)N1CC(C(=O)Nc2ccc([C@H]3[C@@H](F)[C@@H](F)C[C@@H](F)[C@H]3F)cc2)C1 | 6
24 | O=C(NCCN1CCCC1=O)c1ccc(C2CCCCC2)cc1 | 155
25 | CC(=O)N1CC(C(=O)Nc2ccc(C3CCCCC3)cc2)C1 | 187
26 | CN(C)CCC(=O)Nc1ccc(C2CCCCC2)cc1 | 108
27 | CN1CCN(C(=O)c2ccc(C3CCCCC3)cc2)CC1=O | 109
28 | CN(Cc1cccnc1)C(=O)c1ccc([C@H]2[C@@H](F)[C@@H](F)C[C@@H](F)[C@H]2F)cc1 | 163
29 | NC(=O)CCNC(=O)c1ccc(C2CCCCC2)cc1 | 147
30 | O=C(NCC1CCOCC1)c1ccc(C2CCCCC2)cc1 | 359
31 | O=C(NCc1cc[nH]n1)c1ccc(C2CCCCC2)cc1 | 167
32 | N#CCC(=O)Nc1ccc(C2CCCCC2)cc1 | 186
33 | NC(=O)CCNC(=O)c1ccc([C@H]2[C@@H](F)[C@@H](F)C[C@@H](F)[C@H]2F)cc1 | 4
34 | O=C(NCCN1CCCC1=O)c1ccc([C@H]2[C@@H](F)[C@@H](F)C[C@@H](F)[C@H]2F)cc1 | 35
35 | O=C(Cn1ccnc1)Nc1ccc([C@H]2[C@@H](F)[C@@H](F)C[C@@H](F)[C@H]2F)cc1 | 9

Test: Kinetic solubility of the compound
Type: physicochemical
Settings: not given

Row | Compound | Kinetic_solubility | solubility kinetic [µM]
36 | NS(=O)(=O)c1cccc(-c2ccc(C3CCCCC3)cc2)c1 | Soluble | 
37 | CN1CCC(c2ccc(-c3ccc(C4CCCCC4)cc3)cn2)CC1 | Soluble | 
38 | O=C(Nc1ccc([C@H]2[C@@H](F)[C@@H](F)C[C@@H](F)[C@H]2F)cc1)c1cn[nH]c1 |  | 136 (≈ 46.4 µg/mL)
39 | O=C(Nc1ccc(C2CCCCC2)cc1)c1cn[nH]c1 | < 1 µM | 
40 | O=C(CC1CCOCC1)Nc1ccc(C2CCCCC2)cc1 | < 1 µM | 
41 | O=C(Cc1cccnc1)Nc1ccc(C2CCCCC2)cc1 | < 1 µM | 
42 | CN1CCN(C(=O)c2ccc(C3CCCCC3)cc2)CC1 | Soluble | 
43 | O=C(COCC(F)F)Nc1ccc(C2CCCCC2)cc1 | < 1 µM | 
44 | O=C(c1ccc(C2CCCCC2)cc1)N1CC(O)C1 | Soluble | 
45 | CN1CCN(C(=O)c2ccc(C3CCCCC3)cc2)CC1=O | Soluble | 
46 | c1ncc(-c2ccc(C3CCCCC3)cc2)cn1 | Soluble | 
47 | O=C(Nc1ccc(C2CCCCC2)cc1)[C@H]1CC1(F)F | < 1 µM | 

From ChEMBL document CHEMBL5131576, “Turning the Other Cheek: Influence of the cis-Tetrafluorocyclohexyl Motif on Physicochemical and Metabolic Properties” (ACS Med Chem Lett, 2022)
